ARNT TACC3 PPI: ARNT/TACC3 interaction disruption; AID 623870; AlphaScreen His-ARNT PAS-B/GST-TACC3 binding, luminescence; TACC3 fragment carries E629A point mutation; Q9Y6A5; inhibition, % at 9.99 µM; 0.66% of 390,000 active;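 active = mean inhibition of replicates at least 50% and at least half of replicates each reaching 50%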;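 also: 0% = complete ARNT plus TACC3 wells and 100% = ARNT alone without TACC3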
CAL PDZ FP-1: CAL PDZ (human) peptide binding inhibition | purified CAL PDZ, TMR-peptide fluorescence polarization, 1 h | Q9HD26 | 0.92% of 300,000 active | inhibition, % at 24.9 µM | AID 602252;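 active = mean inhibition of at least 30% with at least half of replicates also reaching 30%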;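 also: 0% = DMSO neutral control and 100% = excess unlabeled competitor peptide PRC23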
DYRK1A inh: inhibitors of rat Dyrk1A kinase; ADP-Glo luminescence, NFATc1 peptide; inhibition, % at 12.5 µM; 0.43% of 310,000 active; AID 504441; in the data active = inhibition above about 50%;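 also: plate controls were vehicle with enzyme for no effect and no enzyme for full effect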
CAL PDZ FP-2: blocks peptide binding to human CAL PDZ domain; 0.02% of 330,000 active; inhibition, % at 20 µM; AID 504414; Q9HD26; purified CAL PDZ, TMR-peptide fluorescence polarization, 1 h;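 active = highest replicate inhibition of at least 40%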;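 also: plate controls were DMSO neutral control wells for no effect and unlabeled competitor peptide control wells for full effect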
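Material – purified CerCALP PDZ construct · Detection – FP readout, S and P plane fluorescence · Measure – percent inhibition from loss of millipolarization · Controls – unlabelled peptide for full inhibition, DMSO wells as neutral · Probe or stimulus – TMR-labelled reporter peptide T*-PRC34 bound in PDZ groove · Times – 1 h at RT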
Starred values were filed as active, the others as inactive; . = no result shown; + = active, no number. Rows were chosen to be rich in hits. Some 1.4% of all compounds tested hit in one or more screens of this group.

SMILES	ARNT TACC3 PPI	CAL PDZ FP-1	DYRK1A inh	CAL PDZ FP-2
CCOC(=O)CC(=O)Nc1ncnc2c1C(c1ccccc1)c1c(ccc3ccccc13)O2 (configuration not stated)	1	1	-2	7
COc1cc(C(=O)Nc2cccc(C(C)=O)c2)cc(OC)c1OC	0	.	24	0
O=[N+]([O-])c1cccc(S(=O)(=O)Nc2ccc3cn[nH]c3c2)c1	-1	+	8	0
O=C(COC(=O)c1cc(=O)[nH]c2ccccc12)Nc1ccc(Cl)c(S(=O)(=O)N2CCOCC2)c1	9	-7	.	-5
Cc1ccccc1-c1cnc2c(c1)C(=O)N([C@H](C)CO)C[C@H](C)[C@H](CN(C)C(=O)c1ccncc1)O2	3	.	.	.
COc1ccccc1CNC(=O)C[C@H]1C[C@@H]2c3cc(NC(=O)c4cccnc4)ccc3O[C@@H]2[C@@H](CO)O1	4	.	.	.
O=C(C[C@H]1CC[C@H]2[C@@H](COC[C@H](O)CN2Cc2ccc(F)cc2)O1)N1CCc2ccccc2C1	1	.	.	.
O=C(Nc1ccc(F)cc1)c1cc(-c2ccccc2)no1	-10	109*	6	0
O=C(c1cccnc1)N1C[C@H]2[C@@H](c3ccccc31)[C@@H](CO)N2C(=O)Nc1ccccc1	-3	.	.	.
COC(=O)c1ccccc1NC(=S)N1CCN(C2CCCCC2)CC1	2	61*	.	-1
O=C(NC1CCCCC1)N[C@@H]1CC[C@@H](CCNS(=O)(=O)c2ccccc2)O[C@H]1CO	1	.	.	.
COc1ccc(Cc2nnc3sc(SCC(=O)Nc4ccccc4)nn3c2=O)cc1OC	63*	-1	5	-2
COc1ccc(S(=O)(=O)Nc2ccc3c(c2)CC(=O)N([C@H](C)CO)C[C@@H](C)[C@H](CN(C)S(=O)(=O)c2ccc(C)cc2)O3)cc1	-7	.	.	.
O=C(Cc1ccccc1)c1c[nH]c(C(=O)C(Cl)(Cl)Cl)c1	-3	168*	5	1
COCC(=O)N1CCC(Oc2ccc(C(=O)NCCCn3cccn3)cc2)CC1	0	58*	-2	0
CNC[C@H]1Oc2ccc(NS(=O)(=O)c3ccccc3)cc2C(=O)N([C@@H](C)CO)C[C@@H]1C	-4	.	.	.
c1ccc(NC2=NCCCCS2)cc1	0	-4	2	0
Cc1sc2nc(SCC(=O)Nc3ccc(S(N)(=O)=O)cc3)[nH]c(=O)c2c1C	-6	44*	1	0
COc1cc(C(=O)OCC(=O)Nc2nnc(-c3ccccc3)o2)cc(OC)c1OC	47*	-2	-1	-1
Cc1ccc(O)c(CNc2cccc3cccnc23)c1	37	-1	5	0
CCCNC(=O)C[C@H]1C[C@H]2c3cc(NC(=O)NC4CCCC4)ccc3O[C@H]2[C@@H](CO)O1	2	.	.	.
COc1cc(OC)cc(C(=O)NCC2CCCN(C(=O)c3oc(C)cc3C)C2)c1 (configuration not stated)	-12	46*	-4	-1
C[C@H](CO)N1C[C@H](C)[C@H](CN(C)Cc2ccc(Oc3ccccc3)cc2)Oc2c(NS(C)(=O)=O)cccc2C1=O	4	.	.	.
Cn1c(-c2ccc(=O)[nH]c2)nc2ccccc21	.	4	7	0
CO[C@H]1CN(C)C(=O)c2cc(NC(=O)NC(C)C)ccc2OC[C@H](C)NC[C@H]1C	-2	.	.	.
SMILES	ARNT TACC3 PPI	CAL PDZ FP-1	DYRK1A inh	CAL PDZ FP-2
O=C(C[C@H]1CC[C@H](NC(=O)c2ccncc2)[C@@H](CO)O1)NCC1CC1	-5	.	.	.
O=C(NCCS(=O)(=O)NC1CCCC1)c1ccc(F)cc1	1	-5	-5	1
COc1cc(-n2nc(C)c3c2OC(N)=C(C#N)C3c2ccccc2)c(Cl)c(Br)c1O (configuration not stated)	33*	-6	19	0
c1cnn(Cc2cnc(N3CCOCC3)s2)c1	2	61*	2	-1
CO[C@H]1O[C@H](CO)[C@@H](OC(=O)Nc2cccc(F)c2)[C@H](OC(=O)Nc2ccc3c(c2)OCO3)[C@H]1OC(=O)Nc1ccc2c(c1)OCO2	2	.	.	.
CCC(CO)NCc1ccc(Br)cc1 (configuration not stated)	.	0	1	-3
CN(C)CCCNC(=S)Nc1ccc(Oc2ccccc2)cc1	2	61*	7	1
Cc1ccc(SCc2nc(N)nc(Nc3ccccc3C)n2)c(C)c1	3	-1	8	-2
COC(=O)c1[nH]c2ccc(Cl)cc2c1NC(=O)c1ccccc1[N+](=O)[O-]	-3	-2	4	-2
COc1ccc(CN(C)C[C@@H]2OCCCC[C@H](C)Oc3ccc(NS(=O)(=O)c4ccc(F)cc4)cc3C(=O)N([C@H](C)CO)C[C@@H]2C)cc1	-3	.	.	.
CCOCC(=O)Nc1cccc(OC)c1	1	66*	6	-1
CCc1nnc(NC(=O)CN2CCN(c3ccccc3F)CC2)s1	-6	41*	0	0
Cc1ccc(C(=O)NCCc2ccc(S(=O)(=O)N3CCCC3)cc2)cc1	-4	44*	-4	0
O=C(c1ccc(S(=O)(=O)N2CCCC2)cc1)N1CCCCCC1	-9	67*	1	-1
O=C(Nc1cccnc1)c1cc(-c2ccc(Br)cc2)nc2ccccc12	0	68*	2	0
CCCc1c(C)c2cccc(C)c2[nH]c1=O	-8	-6	8	.
Cc1cccc(N2CCN(c3nc4ccccc4n4cnnc34)CC2)c1C	0	-1	-2	0
CN(CC(=O)Nc1ccccc1Cl)C(=O)CN1C(=O)NC(c2ccccc2)(c2ccccc2)C1=O	-1	85*	1	-2
C[C@H](O)C#Cc1ccc2c(c1)O[C@H](CN(C)C(=O)CC1CC1)[C@H](C)CN([C@H](C)CO)S2(=O)=O	-4	.	.	.
Nn1c(SCc2ccccn2)nncc1=O	56*	-4	.	-2
O=C(Nc1nccs1)c1ccccn1	0	-1	-5	-3
COc1cc(/C=N/Nc2ccc(Cl)c(C(=O)O)c2)ccc1OC(=O)c1ccc(F)cc1	5	-3	2	-1
COc1ccc(C=NNC(=S)NN=Cc2ccc(OC)c(OC)c2)cc1OC	11	0	8	0
C=CCn1c(NCCOC)nc2c1c(=O)n(C)c(=O)n2C	-5	44*	2	1
CCCCCn1nc(C(=O)N(CC)c2c(N)n(CCCC)c(=O)[nH]c2=O)c2ccccc2c1=O	-5	45*	3	4
Cc1cc(N)n(-c2ccc(S(=O)(=O)N3CCOCC3)cc2[N+](=O)[O-])n1	0	1	4	0
Cc1noc(C)c1S(=O)(=O)N(C)C[C@H]1Oc2ccc(NC(=O)Nc3ccc(C(F)(F)F)cc3)cc2CC(=O)N([C@H](C)CO)C[C@H]1C	5	.	.	.

Screens as filed in PubChem BioAssay.
